The record followed here is ChEMBL document CHEMBL3526062, “Role of human UDP-glucuronosyltransferases in the biotransformation of the triazoloacridinone and imidazoacridinone antitumor agents C-1305 and C-1311: highly selective substrates for UGT1A10” (Drug Metab Dispos, 2012).

The nature of data set [1]: Drug metabolism in human liver microsomes assessed as glucuronidation after 60 mins by Michaelis-Menten equation in presence of 3 mM UDP-GlcUA. Format: ADME. The essentials:
(§1)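 Recombinant UGT membrane protein (5 μg; His-tagged UGT1A levels normalized by anti-His Western blot) or single-donor microsomes (20 μg) incubated with substrate 5–1000 μM and 3 mM UDP-GlcUA in […] pH 7.4, 5 mM MgCl2, 5 mM saccharolactone, 2% DMSO, 60 min, 37°C. Ethanol stop, centrifuged, HPLC-UV. Initial velocities fitted to Michaelis-Menten, Hill or substrate-inhibition models; three determinations.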

Data set [2] deals with T1, UDP-glucuronosyltransferase 1A10 (Homo sapiens, UniProt Q9HAW8).
T1 sequence (Q9HAW8 whole entry): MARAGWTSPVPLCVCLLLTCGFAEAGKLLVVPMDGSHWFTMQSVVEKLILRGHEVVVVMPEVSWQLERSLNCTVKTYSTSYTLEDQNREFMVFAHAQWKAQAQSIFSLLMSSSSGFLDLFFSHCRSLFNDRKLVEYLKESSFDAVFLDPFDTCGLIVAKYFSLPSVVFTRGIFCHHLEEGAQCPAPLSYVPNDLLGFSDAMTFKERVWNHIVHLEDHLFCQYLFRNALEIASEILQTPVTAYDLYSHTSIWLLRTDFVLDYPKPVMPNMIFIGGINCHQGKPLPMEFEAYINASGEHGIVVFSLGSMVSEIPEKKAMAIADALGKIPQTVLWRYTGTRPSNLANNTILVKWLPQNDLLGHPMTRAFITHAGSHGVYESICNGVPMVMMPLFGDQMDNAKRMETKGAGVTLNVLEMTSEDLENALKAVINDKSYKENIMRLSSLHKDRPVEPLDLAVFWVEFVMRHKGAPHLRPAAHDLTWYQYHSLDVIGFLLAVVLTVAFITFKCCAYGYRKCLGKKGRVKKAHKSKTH
Kind of data set: Activity of human recombinant UGT1A10 expressed in baculovirus-infected Sf9 cells assessed as metabolite formation at 200 uM after 60 mins by HPLC analysis. Format: ADME. Particulars: sf9, 1 h. The procedure, abridged: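 Protein (5 μg UGT1A10 or microsomal) incubated with 0.2 mM substrate and 3 mM UDP-GlcUA, 60 min. HPLC on C18 at 25°C with a 15–80% methanol gradient in 0.05 M ammonium formate pH 3.4 at 1 ml/min. ESI positive-ion MS and UV/Vis spectra taken from the peaks. Glucuronide confirmed by 60 min further treatment with 1000 U E. coli β-glucuronidase.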

The next data set concerns Liver microsome. Put plainly: Drug metabolism in human liver microsomes assessed as glucuronidation per mg of protein after 60 mins by Michaelis-Menten equation in presence of 3 mM UDP-GlcUA. Format: ADME. Particulars: 1 h. The essentials:
as §1
(Microsomes from liver hold many membrane-bound enzymes, among them those of drug oxidation.)

A short description of data set [3]: Drug metabolism in human jejunum microsomes assessed as glucuronidation activity at 0.1 mM for 60 mins in presence of 3 mM UDP-GlcUA. Format: ADME. Particulars: 1 h, 100 µM. The procedure, abridged:
(§2)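 Microsomes from single donors (20 μg protein) incubated with 0.1 mM substrate and 3 mM UDP-GlcUA for 60 min at 37°C in Tris-HCl pH 7.4 buffer with 5 mM MgCl2, 5 mM saccharolactone and 2% DMSO. Glucuronide measured by HPLC; donor data summarized as box-and-whisker plots.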

Data set [4] addresses T2, UDP-glucuronosyltransferase 1A9 (Homo sapiens, UniProt O60656).
T2 sequence (O60656 whole entry): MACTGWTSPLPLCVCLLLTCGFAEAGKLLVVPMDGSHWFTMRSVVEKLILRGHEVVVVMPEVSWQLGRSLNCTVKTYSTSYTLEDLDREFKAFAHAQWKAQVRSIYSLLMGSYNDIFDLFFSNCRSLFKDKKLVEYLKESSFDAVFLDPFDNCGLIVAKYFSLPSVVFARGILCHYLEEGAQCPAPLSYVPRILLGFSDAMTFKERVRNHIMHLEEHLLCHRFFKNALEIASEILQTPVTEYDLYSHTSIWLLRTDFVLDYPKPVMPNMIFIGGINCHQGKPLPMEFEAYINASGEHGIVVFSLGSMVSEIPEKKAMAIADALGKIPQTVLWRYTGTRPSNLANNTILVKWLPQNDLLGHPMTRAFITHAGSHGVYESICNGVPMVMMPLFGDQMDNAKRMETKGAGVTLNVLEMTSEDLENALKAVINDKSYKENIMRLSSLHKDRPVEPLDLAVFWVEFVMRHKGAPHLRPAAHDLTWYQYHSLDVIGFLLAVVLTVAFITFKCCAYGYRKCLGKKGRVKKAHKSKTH
Put plainly: Inhibition of human recombinant UGT1A9 activity expressed in baculovirus-infected Sf9 cells. Format: ADME.

The nature of data set [5]: Drug metabolism in human ileum microsomes assessed as glucuronidation activity at 0.1 mM for 60 mins in presence of 3 mM UDP-GlcUA. Particulars: 1 h, 100 µM. Format: ADME. The procedure, abridged: as §2
The nature of data set [6]: Drug metabolism in human duodenum microsomes assessed as glucuronidation activity at 0.1 mM for 60 mins in presence of 3 mM UDP-GlcUA. Format: ADME, microsome. The conditions noted are these: 1 h, 100 µM. The procedure, abridged: as §2
Data set [7] has as its target T3, UDP-glucuronosyltransferase 1A1 (Homo sapiens, UniProt P22309).
T3 sequence (P22309 whole entry): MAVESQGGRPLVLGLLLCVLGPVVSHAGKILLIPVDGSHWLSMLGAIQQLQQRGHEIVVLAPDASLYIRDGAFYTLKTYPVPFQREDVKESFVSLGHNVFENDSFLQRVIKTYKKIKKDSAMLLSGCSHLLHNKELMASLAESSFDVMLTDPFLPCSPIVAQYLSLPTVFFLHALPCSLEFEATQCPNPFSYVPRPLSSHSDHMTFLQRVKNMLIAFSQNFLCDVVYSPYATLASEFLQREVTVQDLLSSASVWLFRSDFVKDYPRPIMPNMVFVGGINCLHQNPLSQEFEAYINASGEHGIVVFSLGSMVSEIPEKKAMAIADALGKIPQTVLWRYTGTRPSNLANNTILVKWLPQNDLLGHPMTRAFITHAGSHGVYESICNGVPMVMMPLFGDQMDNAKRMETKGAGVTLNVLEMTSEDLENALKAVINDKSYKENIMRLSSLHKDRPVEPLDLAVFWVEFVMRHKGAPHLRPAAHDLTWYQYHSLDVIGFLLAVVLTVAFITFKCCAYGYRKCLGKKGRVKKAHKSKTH
Put plainly: Activity of human recombinant UGT1A1 expressed in baculovirus-infected Sf9 cells assessed as glucuronidation activity per mg of protein at 100 to 200 uM after 60 mins in presence of 3 mM UDP-GlcUA. Format: ADME. The conditions noted are these: sf9, 1 h. The procedure, abridged:
(§3)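 Screening: 5 μg recombinant UGT protein (His-tag levels normalized) in Tris-HCl pH 7.4, 5 mM MgCl2, 5 mM saccharolactone, 2% DMSO to permeabilize membranes. Substrate at 100 or 200 μM, added in water. Started with 3 mM UDP-GlcUA, 60 min at 37°C, stopped with ethanol, then centrifuged. Glucuronide quantified by reversed-phase C18 HPLC against the substrate response; triplicates.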

The target of data set [8] is T1, UDP-glucuronosyltransferase 1A10. Put plainly: Activity of human recombinant UGT1A10 expressed in baculovirus-infected Sf9 cells assessed as glucuronidation activity per mg of protein at 100 to 200 uM after 60 mins in presence of 3 mM UDP-GlcUA. Format: ADME. Particulars: sf9, 1 h. The procedure, abridged:
as §3

Data set [9] in a line: Drug metabolism in human intestinal microsomes assessed as glucuronidation per mg of protein after 60 mins by Michaelis-Menten equation in presence of 3 mM UDP-GlcUA. Format: ADME, Intestine, Microsome. The conditions noted are these: 1 h. The essentials: as §1

Turning to `CCN(CC)CCNc1ccc2ncn3c4ccc(O)cc4c(=O)c1c23` [C-1311], in data set [1], the Km at 1 h worked out at 39.3 µM. Further, the Drug metabolism entry is “metabolite_detected” in [2]; “metabolite_detected” in data set [3]; “metabolite_detected” in data set [5]; “metabolite_detected” in data set [6]; less than 0.1 nmol/min/mg in [7]; greater than 0.5 nmol/min/mg in data set [8]. In addition, the Vmax in the data set on Liver microsome was found to be 0.156 nmol/min/mg; in data set [9], 0.823 nmol/min/mg. The Ki in [4] was determined as 958 µM.
Consider `CN(C)CCCNc1ccc2nnn3c4ccc(O)cc4c(=O)c1c23`, for which, in data set [1], the Km at 1 h was found to be 71.3 µM. In addition, the Drug metabolism result in [2] was “metabolite_detected”; in data set [3], “metabolite_detected”; in [5] it was “metabolite_detected”; in [6], “metabolite_detected”; in data set [7], less than 0.1 nmol/min/mg; in [8], greater than 0.5 nmol/min/mg. In addition, the figures for the Vmax (with Liver microsome; in [9]) were 0.386 nmol/min/mg and 0.413 nmol/min/mg, respectively. The Ki in [4] stood at 1650 µM.

Broadly, the Km is the substrate concentration at which the rate is half of its maximum. One may read the Vmax as the rate approached at saturating substrate. Broadly, the Ki is a dissociation constant, usually derived from enzyme kinetics or from competition with a known ligand.
